From ChEMBL document CHEMBL4480394, “Benzimidazolone-based selective σ2 receptor ligands: Synthesis and pharmacological evaluation” (Eur J Med Chem, 2019)

Key:
[1] = target: T1, Sigma intracellular receptor 2 (Rattus norvegicus, UniProt Q5U3Y7); assay: Displacement of [3H]-DTG from sigma2 receptor in rat brain membranes after 120 mins in presence of (+)-pentazocine by radioligand binding assay; type: cell membranes
T1 sequence (Q5U3Y7 whole entry): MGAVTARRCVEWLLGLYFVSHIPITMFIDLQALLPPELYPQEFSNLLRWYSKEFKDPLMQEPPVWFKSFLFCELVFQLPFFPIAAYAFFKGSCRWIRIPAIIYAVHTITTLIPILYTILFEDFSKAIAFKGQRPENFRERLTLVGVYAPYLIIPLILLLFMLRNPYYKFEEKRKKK

[2] = target: Sodium-dependent dopamine transporter (Rattus norvegicus, UniProt P23977); assay: Displacement of [3H]WIN 35428 from dopamine transporter in rat striatal membranes after 120 mins by radioligand binding assay; type: cell membranes, Striatum, Membrane
Rattus norvegicus [3] = species on record: Rattus norvegicus; assay: Selectivity ratio of Ki for sigma1 receptor in rat brain membranes to Ki for sigma2 receptor in rat brain membranes; type: cell membranes
[4] = target: 5-hydroxytryptamine receptor 2A (Rattus norvegicus, UniProt P14842); assay: Displacement of [3H]ketanserin from 5-HT2 receptor in rat brain membranes after 120 mins by radioligand binding assay; type: cell membranes
Procedure, shortened: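 5-HT2 site in rat brain (minus cerebellum) membranes labeled with 2 nM [3H]ketanserin; 1 µM mianserin nonspecific. Glass-fiber filtration, Ki by Cheng-Prusoff; triplicate, mean ± SEM.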

D(2) dopamine receptor = D(2) dopamine receptor (Rattus norvegicus, UniProt P61169); assay: Displacement of [3H](-)-sulpiride from dopamine D2 receptor in rat brain membranes after 120 mins by radioligand binding assay; type: cell membranes
[5] = Displacement of [3H]nisoxetine from norepinephrine transporter in rat cerebral cortex membranes after 120 mins by radioligand binding assay; type: cell membranes, Membrane
[6] = target: Sodium-dependent serotonin transporter (Rattus norvegicus, UniProt P31652); assay: Displacement of [3H]paroxetine from serotonin transporter in rat brainstem membranes after 120 mins by radioligand binding assay; type: cell membranes
Procedure, shortened: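 Rat brainstem membranes, 0.2 nM [3H]paroxetine; nonspecific with 1.5 µM imipramine. Ice-cold buffer stop, glass-fiber filtration, Cheng-Prusoff Ki; triplicate, mean ± SEM.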

[7] = target: Sigma non-opioid intracellular receptor 1 (Rattus norvegicus, UniProt Q9R0C9); assay: Displacement of [3H](+)-pentazocine from sigma1 receptor in rat brain membranes after 120 mins by radioligand binding assay; type: cell membranes
Opioid receptor = Opioid receptor (Rattus norvegicus, UniProt P33533+P34975+P33535); assay: Displacement of [3H]bremazocine from opioid receptor in rat brain membranes after 120 mins by radioligand binding assay; type: cell membranes
Glutamate NMDA receptor = assay: Displacement of [3H]TCP from NMDA receptor in rat brain membranes after 120 mins by radioligand binding assay; type: cell membranes
Procedure, shortened: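 PCP site of NMDA receptor in rat brain minus cerebellum membranes, 5 nM [3H]TCP; nonspecific with 10 µM cyclazocine.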

Rattus norvegicus [8] = species on record: Rattus norvegicus; assay: Selectivity ratio of Ki for 5-HT2 receptor in rat brain membranes to Ki for sigma2 receptor in rat brain membranes; type: cell membranes
Mus musculus = assay: Anticonvulsant activity in ip dosed Swiss Webster mouse assessed as reduction in cocaine-induced convulsion pretreated for 15 mins followed by cocaine-challenge and measured for 30 mins; type: functional, organism-based

Sigma non-opioid intracellular receptor 1, sequence (Q9R0C9 whole entry): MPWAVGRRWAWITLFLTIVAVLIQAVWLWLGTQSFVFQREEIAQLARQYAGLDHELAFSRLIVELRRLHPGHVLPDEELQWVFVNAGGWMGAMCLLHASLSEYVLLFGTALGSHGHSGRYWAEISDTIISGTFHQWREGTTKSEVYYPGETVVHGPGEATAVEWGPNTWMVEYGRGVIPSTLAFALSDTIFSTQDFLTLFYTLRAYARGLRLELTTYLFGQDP
Sodium-dependent serotonin transporter, sequence (P31652 whole entry): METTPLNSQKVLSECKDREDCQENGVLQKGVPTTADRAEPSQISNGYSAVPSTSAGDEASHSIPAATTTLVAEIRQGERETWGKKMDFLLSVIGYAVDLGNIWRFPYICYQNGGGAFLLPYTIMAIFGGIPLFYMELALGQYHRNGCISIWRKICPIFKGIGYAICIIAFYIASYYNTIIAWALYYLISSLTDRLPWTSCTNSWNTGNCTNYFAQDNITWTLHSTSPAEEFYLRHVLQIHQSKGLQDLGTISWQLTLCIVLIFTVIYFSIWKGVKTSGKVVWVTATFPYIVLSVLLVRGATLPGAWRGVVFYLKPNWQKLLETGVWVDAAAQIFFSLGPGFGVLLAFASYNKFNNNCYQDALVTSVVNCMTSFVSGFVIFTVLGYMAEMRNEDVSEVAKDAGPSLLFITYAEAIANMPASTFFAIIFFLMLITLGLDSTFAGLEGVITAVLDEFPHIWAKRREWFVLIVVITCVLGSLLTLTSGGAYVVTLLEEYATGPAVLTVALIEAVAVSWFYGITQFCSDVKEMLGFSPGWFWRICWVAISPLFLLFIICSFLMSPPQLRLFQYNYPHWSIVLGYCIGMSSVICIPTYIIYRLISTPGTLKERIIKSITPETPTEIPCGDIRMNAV
D(2) dopamine receptor, sequence (P61169 whole entry): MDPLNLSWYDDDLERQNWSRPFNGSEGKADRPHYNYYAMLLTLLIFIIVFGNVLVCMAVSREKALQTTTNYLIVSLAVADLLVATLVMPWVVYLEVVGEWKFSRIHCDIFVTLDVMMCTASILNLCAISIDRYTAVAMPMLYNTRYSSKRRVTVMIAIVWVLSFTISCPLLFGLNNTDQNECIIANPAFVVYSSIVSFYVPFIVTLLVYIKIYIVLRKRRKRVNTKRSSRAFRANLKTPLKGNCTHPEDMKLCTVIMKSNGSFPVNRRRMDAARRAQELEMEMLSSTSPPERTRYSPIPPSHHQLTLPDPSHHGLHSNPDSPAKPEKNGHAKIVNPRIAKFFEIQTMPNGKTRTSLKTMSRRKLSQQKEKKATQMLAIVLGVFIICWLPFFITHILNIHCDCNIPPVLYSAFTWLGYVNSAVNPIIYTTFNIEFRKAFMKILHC
5-hydroxytryptamine receptor 2A, sequence (P14842 whole entry): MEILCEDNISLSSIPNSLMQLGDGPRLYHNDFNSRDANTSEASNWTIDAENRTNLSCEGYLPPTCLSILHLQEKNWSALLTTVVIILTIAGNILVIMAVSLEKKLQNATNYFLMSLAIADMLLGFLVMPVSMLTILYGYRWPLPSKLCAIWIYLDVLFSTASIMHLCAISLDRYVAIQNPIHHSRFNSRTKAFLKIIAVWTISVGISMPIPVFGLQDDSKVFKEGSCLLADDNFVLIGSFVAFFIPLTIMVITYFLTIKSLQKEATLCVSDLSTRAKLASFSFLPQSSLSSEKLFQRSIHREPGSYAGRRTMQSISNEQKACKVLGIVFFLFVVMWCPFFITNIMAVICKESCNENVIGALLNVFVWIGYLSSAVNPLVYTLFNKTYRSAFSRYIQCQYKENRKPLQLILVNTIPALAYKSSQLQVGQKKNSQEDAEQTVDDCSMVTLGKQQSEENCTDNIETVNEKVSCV
Sodium-dependent dopamine transporter, sequence (P23977 whole entry): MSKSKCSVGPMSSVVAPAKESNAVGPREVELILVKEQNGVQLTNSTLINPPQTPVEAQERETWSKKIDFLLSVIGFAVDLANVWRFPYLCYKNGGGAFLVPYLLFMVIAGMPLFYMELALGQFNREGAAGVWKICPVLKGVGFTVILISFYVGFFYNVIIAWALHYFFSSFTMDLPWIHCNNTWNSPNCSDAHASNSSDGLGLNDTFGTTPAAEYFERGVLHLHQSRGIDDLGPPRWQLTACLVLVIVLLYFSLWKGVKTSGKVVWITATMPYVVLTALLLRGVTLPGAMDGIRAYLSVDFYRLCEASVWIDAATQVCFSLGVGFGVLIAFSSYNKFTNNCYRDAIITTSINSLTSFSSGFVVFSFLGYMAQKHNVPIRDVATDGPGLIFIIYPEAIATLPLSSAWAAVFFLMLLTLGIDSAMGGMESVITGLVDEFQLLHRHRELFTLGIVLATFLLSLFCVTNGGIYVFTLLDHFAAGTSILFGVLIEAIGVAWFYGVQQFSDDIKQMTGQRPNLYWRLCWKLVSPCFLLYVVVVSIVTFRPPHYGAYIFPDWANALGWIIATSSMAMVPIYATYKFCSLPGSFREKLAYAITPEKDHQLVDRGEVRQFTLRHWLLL

| SMILES | Ki [1] [nM] | Ki [2] [nM] | Ratio Ki (Rattus norvegicus [3]) | Ki [4] [nM] | Ki (D(2) dopamine receptor) [nM] | Ki [5] [nM] | Ki [6] [nM] | Ki [7] [nM] | Ki (Opioid receptor) [nM] | Ki (Glutamate NMDA receptor) [nM] | Ratio Ki (Rattus norvegicus [8]) | Activity (Mus musculus) |
| --- | --- | --- | --- | --- | --- | --- | --- | --- | --- | --- | --- | --- |
| CCCCCCCCCCn1c(=O)n(CCCCN2CCN(c3ccc(F)cc3)CC2)c2ccc(C(C)=O)cc21 | 32.5 | – | 30.4 | – | – | – | – | 988 | – | – | – | – |
| Cn1c(=O)n(CCCCN2CCN(c3ccc(F)cc3)CC2)c2ccccc21 | 2.05 | – | – | – | – | – | – | – | – | – | – | – |
| O=c1[nH]c2ccccc2n1CCCCN1CCN(c2ccc(F)cc2)CC1 | 18.4 | – | – | – | – | – | – | 144 | – | – | – | – |
| CC(=O)c1ccc2c(c1)[nH]c(=O)n2CCCCN1CCN(c2ccc(F)cc2)CC1 | 28.5 | – | 5.8 | – | – | – | – | 166 | – | – | – | – |

More lines, in order of falling Ki [1], values ahead:

| Ki [1] [nM] | Ki [2] [nM] | Ratio Ki (Rattus norvegicus [3]) | Ki [4] [nM] | Ki (D(2) dopamine receptor) [nM] | Ki [5] [nM] | Ki [6] [nM] | Ki [7] [nM] | Ki (Opioid receptor) [nM] | Ki (Glutamate NMDA receptor) [nM] | Ratio Ki (Rattus norvegicus [8]) | SMILES | Activity (Mus musculus) |
| --- | --- | --- | --- | --- | --- | --- | --- | --- | --- | --- | --- | --- |
| 7.6 | – | 9.5 | – | – | – | – | 72.3 | – | – | – | CC(=O)c1ccc2c(c1)n(C)c(=O)n2CCCCN1CCN(c2ccc(F)cc2)CC1 | – |
| 4.55 | – | 159 | – | – | – | – | 724 | – | – | – | CCCCCCCCCCn1c(=O)n(CCCCN2CCN(c3ccc(F)cc3)CC2)c2ccccc21 | – |
| 4.27 | > 1000 | 532 | 250 | > 1000 | > 10000 | 446 | 2270 | > 10000 | > 10000 | – | CCCCCn1c(=O)n(CCCCN2CCN(c3ccc(F)cc3)CC2)c2ccccc21 | – |
| 2.15 | – | 139 | – | – | – | – | 299 | – | – | – | CCCCCn1c(=O)n(CCCCN2CCN(c3ccc(F)cc3)CC2)c2ccc(C(C)=O)cc21 | – |
| 1.81 | – | 151 | – | – | – | – | 273 | – | – | – | CCCn1c(=O)n(CCCCN2CCN(c3ccc(F)cc3)CC2)c2ccc(C(C)=O)cc21 | – |
| 0.66 | > 1000 | 1140 | 54.7 | > 10000 | > 10000 | > 1000 | 752 | > 10000 | > 10000 | 83 | CCCn1c(=O)n(CCCCN2CCN(c3ccc(F)cc3)CC2)c2ccccc21 | Dose-dependent effect |
